Tests used:
Type in all cases: functional
Listeria monocytogenes = assay: Antimicrobial activity against Listeria monocytogenes ATCC 19111 assessed as growth inhibition rate at 4 mg/l after 72 hr by spectrophotometry; settings: ATCC 19111, 72 h, read-out: GI
Method in brief: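 L. monocytogenes was grown at 30 °C in tryptic soy broth, subcultured for 18 h, and exposed to pure volatile compounds (>95% purity). Growth was followed by Bioscreen C optical density every 24 h for 72 h against a 10% Tween 80 control.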

Vibrio parahaemolyticus = assay: Antimicrobial activity against Vibrio parahaemolyticus ATCC 33844 assessed as growth inhibition rate at 4 mg/l after 72 hr by spectrophotometry; settings: ATCC 33844, 72 h, read-out: GI
Salmonella typhimurium = assay: Antimicrobial activity against Salmonella enterica subsp. enterica serovar Typhimurium ATCC 14028 assessed as growth inhibition rate at 4 mg/l after 72 hr by spectrophotometry; settings: ATCC 14028, 72 h, read-out: GI
Method in brief: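 Salmonella Typhimurium ATCC 14028 grown in nutrient broth at 30 °C, precultured 24 h, then subcultured 1:100 for 18 h before testing. Single volatile compounds (>95% pure) were added. OD was read every 24 h over 72 h in a Bioscreen C, with 10% Tween 80 as the comparison control.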

Escherichia coli = assay: Antimicrobial activity against Escherichia coli O157:H7 ATCC 43894 assessed as growth inhibition rate at 4 mg/l after 72 hr by spectrophotometry; settings: O157:H7 ATCC 43894, 72 h, read-out: GI
Staphylococcus aureus = assay: Antimicrobial activity against Staphylococcus aureus ATCC 25923 assessed as growth inhibition rate at 4 mg/l after 72 hr by spectrophotometry; settings: ATCC 25923, 72 h, read-out: GI
Bacillus cereus = assay: Antimicrobial activity against Bacillus cereus ATCC 11778 assessed as growth inhibition rate at 4 mg/l after 72 hr by spectrophotometry; settings: ATCC 11778, 72 h, read-out: GI
Method in brief: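 Pure volatile compounds (purity >95%; one at 90%) were tested against B. cereus ATCC 11778. The strain was grown at 30 °C in nutrient broth for 24 h, then subcultured for 18 h. Optical density was read in a Bioscreen C every 24 h for 72 h, with 10% Tween 80 as the control.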

For `CC1=CC[C@@H]2C3C(C(C)C)CCC2(C)[C@@H]13` (stereo partly drawn) [(-)-ALPHA-COPAENE], the inhibition of growth at 4 µg/mL (Listeria monocytogenes) was 0%, the inhibition of growth at 4 µg/mL (Vibrio parahaemolyticus) was 0% and the inhibition of growth at 4 µg/mL (Salmonella typhimurium) was 0.1%. It also gave an inhibition of growth at 4 µg/mL (Escherichia coli) of 0%, an inhibition of growth at 4 µg/mL (Staphylococcus aureus) of 5.7% and an inhibition of growth at 4 µg/mL (Bacillus cereus) of 5.9%.
